Paper PMC9521027 (ACS Omega, 2022)
Changes are numbered by the printed parent chain.

Experiments:
URAT1 K393D mutant [1] = target: T1, URAT1 K393D mutant (Homo sapiens, UniProt Q96S37, K393D); assay: 14C-uric acid binding assay with membrane protein; settings: 2.5 μg membrane protein, 25 μM 14C-uric acid, 30 min
T1 sequence (Q96S37 1-553 K393D): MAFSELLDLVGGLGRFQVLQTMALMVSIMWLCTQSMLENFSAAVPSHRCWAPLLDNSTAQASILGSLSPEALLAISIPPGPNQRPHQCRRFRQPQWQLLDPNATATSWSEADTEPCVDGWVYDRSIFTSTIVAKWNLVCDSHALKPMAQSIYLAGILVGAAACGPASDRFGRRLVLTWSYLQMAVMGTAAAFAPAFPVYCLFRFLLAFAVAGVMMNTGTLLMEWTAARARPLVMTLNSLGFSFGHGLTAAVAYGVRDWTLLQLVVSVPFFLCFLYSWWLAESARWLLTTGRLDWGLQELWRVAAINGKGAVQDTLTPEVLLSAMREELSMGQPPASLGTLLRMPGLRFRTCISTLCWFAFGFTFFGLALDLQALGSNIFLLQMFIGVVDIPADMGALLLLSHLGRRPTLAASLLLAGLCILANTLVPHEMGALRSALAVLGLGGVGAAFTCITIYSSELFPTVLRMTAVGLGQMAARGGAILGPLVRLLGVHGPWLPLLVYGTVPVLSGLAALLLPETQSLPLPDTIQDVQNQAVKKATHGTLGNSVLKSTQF
Outline: (§1)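 Membranes came from HEK293 cells transiently transfected (Lipofectamine 3000) with sequence-confirmed site-directed K393 mutant hURAT1 plasmids; control membranes came from cells transfected with pECFP empty vector. Cells were harvested in ice-cold 25 mM HEPES pH 7.3 with 125 mM sodium gluconate, and membranes were extracted with a kit. Protein was incubated at room temperature, then rapid-filtered, washed with ice-cold DPBS, dissolved in 0.1 M NaOH and scintillation-counted. n = 3, mean ± SD.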

URAT1 K393R mutant [2] = target: T2, URAT1 K393R mutant (Homo sapiens, UniProt Q96S37, K393R); assay: 14C-uric acid uptake assay in transfected HEK293 cells; format: cell-based; settings: K393R, HEK293 cells
T2 sequence (Q96S37 1-553 K393R): T1 sequence (Q96S37 1-553 K393D) with D393R

URAT1 WT = target: T3, URAT1 WT (Homo sapiens, UniProt Q96S37); assay: Saturation kinetic experiment of 14C-uric acid uptake; format: cell-based; settings: wild-type group
T3 sequence (Q96S37 1-553): T1 sequence (Q96S37 1-553 K393D) with D393K

URAT1 K393D mutant [3] = target: T1, URAT1 K393D mutant; assay: 14C-uric acid uptake assay in transfected HEK293 cells; format: cell-based; settings: K393D, HEK293 cells
URAT1 K393E mutant = target: T4, URAT1 K393E mutant (Homo sapiens, UniProt Q96S37, K393E); assay: 14C-uric acid binding assay with membrane protein; settings: 2.5 μg membrane protein, 25 μM 14C-uric acid, 30 min
T4 sequence (Q96S37 1-553 K393E): T1 sequence (Q96S37 1-553 K393D) with D393E
Outline: as §1

URAT1 K393R mutant [4] = target: T2, URAT1 K393R mutant; assay: 14C-uric acid binding assay with membrane protein; settings: 2.5 μg membrane protein, 25 μM 14C-uric acid, 30 min

14C-uric acid binding compared with WT (URAT1 K393D mutant [1]): significant loss | 14C-uric acid transport compared with WT (URAT1 K393R mutant [2]): no reduction | Vmax (URAT1 WT): 654.12 µM | 14C-urate transport capacity lost compared with WT (URAT1 K393D mutant [3]): 70–80% | 14C-uric acid binding compared with WT (URAT1 K393E mutant): significant loss | 14C-uric acid binding capacity compared with WT (URAT1 K393R mutant [4]): similar
Structure (SMILES): O=c1[nH]c(=O)c2[nH]c(=O)[nH]c2[nH]1 [uric acid]
